Active and inactive are the calls of the source. The calls are words filed in the database; no cut-off is given here.
Tests used:
[1] = biological target: T1, NAD-dependent protein deacetylase sirtuin-2 (Homo sapiens) (UniProt Q8IXJ6); conditions: HCT-116, 10 uM
T1 sequence (whole entry): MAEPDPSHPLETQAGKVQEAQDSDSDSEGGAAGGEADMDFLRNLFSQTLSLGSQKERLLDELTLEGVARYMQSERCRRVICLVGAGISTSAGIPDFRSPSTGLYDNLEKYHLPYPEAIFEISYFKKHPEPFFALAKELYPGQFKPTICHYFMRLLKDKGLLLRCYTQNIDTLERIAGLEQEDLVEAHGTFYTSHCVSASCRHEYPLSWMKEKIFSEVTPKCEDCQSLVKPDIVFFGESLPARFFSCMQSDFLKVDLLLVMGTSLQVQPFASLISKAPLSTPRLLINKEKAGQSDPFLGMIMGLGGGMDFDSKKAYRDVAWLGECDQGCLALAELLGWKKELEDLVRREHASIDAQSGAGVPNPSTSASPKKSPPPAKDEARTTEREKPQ

[2] = biological target: T2, NAD-dependent protein deacetylase sirtuin-1 (Homo sapiens, UniProt Q96EB6); experiment: Inhibition of human recombinant SIRT1 using Fluor de Lys-SIRT as substrate incubated for 60 mins prior to substrate addition measured after 60 mins by fluorimetric analysis
T2 sequence (Q96EB6 whole entry): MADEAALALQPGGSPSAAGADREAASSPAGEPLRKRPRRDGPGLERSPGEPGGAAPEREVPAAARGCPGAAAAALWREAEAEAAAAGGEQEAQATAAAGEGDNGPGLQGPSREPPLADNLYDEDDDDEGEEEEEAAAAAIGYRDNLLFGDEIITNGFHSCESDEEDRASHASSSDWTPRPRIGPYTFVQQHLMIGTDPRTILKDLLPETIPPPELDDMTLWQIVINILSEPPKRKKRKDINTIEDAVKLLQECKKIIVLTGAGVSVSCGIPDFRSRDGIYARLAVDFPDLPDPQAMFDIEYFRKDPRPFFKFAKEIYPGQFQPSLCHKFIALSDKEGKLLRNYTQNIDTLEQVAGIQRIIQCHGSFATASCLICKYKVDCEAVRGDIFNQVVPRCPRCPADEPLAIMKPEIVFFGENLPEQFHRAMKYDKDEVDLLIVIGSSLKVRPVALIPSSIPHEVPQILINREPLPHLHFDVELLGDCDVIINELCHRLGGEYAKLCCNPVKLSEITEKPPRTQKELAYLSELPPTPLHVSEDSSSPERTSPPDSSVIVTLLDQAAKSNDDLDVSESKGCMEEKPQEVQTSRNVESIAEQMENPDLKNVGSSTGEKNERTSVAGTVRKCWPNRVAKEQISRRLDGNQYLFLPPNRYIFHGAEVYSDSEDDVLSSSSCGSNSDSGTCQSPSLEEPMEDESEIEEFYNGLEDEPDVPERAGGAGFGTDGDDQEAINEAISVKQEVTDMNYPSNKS
Outline: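 Human recombinant SIRT1 run the same way: 60 min at 37 °C with 1 mM NAD⁺ and serial compound dilutions, then 25 μM Fluor de Lys-SIRT substrate for 60 min. Stopped with nicotinamide-containing Developer II and read 45 min later at ex 360/em 460 nm. IC₅₀ from logit regression of % inhibition vs control; means of ≥3 experiments.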

[3] = biological target: T3, NAD-dependent protein deacetylase sirtuin-1 (Homo sapiens) (UniProt Q96EB6); conditions: HCT-116, 10 uM
T3 sequence (whole entry): T2 sequence (Q96EB6 whole entry)

[4] = biological target: T4, NAD-dependent protein deacetylase sirtuin-2 (Homo sapiens, UniProt Q8IXJ6); experiment: Inhibition of human recombinant SIRT2 using Fluor de Lys-SIRT as substrate incubated for 60 mins prior to substrate addition measured after 60 mins by fluorimetric analysis
T4 sequence (Q8IXJ6 whole entry): T1 sequence (whole entry)
Outline: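 Human recombinant SIRT2 preincubated with 1 mM NAD⁺ and serial compound dilutions for 60 min at 37 °C, then 25 μM Fluor de Lys-SIRT substrate added. Reaction stopped at 60 min with Developer II containing nicotinamide. Fluorescence read 45 min later at ex 360/em 460 nm. % inhibition taken against control wells. IC₅₀ obtained by regression of log[Inh] vs logit % inhibition; means of ≥3 experiments.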

[5] = biological target: T3, NAD-dependent protein deacetylase sirtuin-1 (Homo sapiens); experiment: Inhibition of human recombinant SIRT1 using Fluor de Lys-SIRT as substrate at 100 uM incubated for 60 mins prior to substrate addition measured after 60 mins by fluorimetric analysis
Outline: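 Single-point SIRT1 test at 100 μM compound. Human recombinant enzyme with 1 mM NAD⁺ at 37 °C for 60 min, then 25 μM Fluor de Lys-SIRT substrate for 60 min. Stopped with nicotinamide developer; fluorescence read at 360/460 nm after 45 min. Inhibition expressed as % relative to uninhibited control wells.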

Row | inhibition [1] | IC50 [2] [µM] | inhibition [3] | IC50 [4] [µM] | inhibition [5] [%] | Compound
1 | Active | 30 |  |  |  | N#C/C(=C\c1ccc(-c2cc(Cl)ccc2Cl)o1)C(=O)Nc1cccc2ncccc12
2 |  |  | Active |  |  | NC(=O)C1CCCc2c1[nH]c1ccc(Cl)cc21 (stereo unspecified)
3 |  | > 100 |  | 33 | 13 | NC(=O)c1ccccc1Nc1ccc(OCc2ccccc2)cc1

Reference: ChEMBL document CHEMBL2150931, “Design, synthesis, and biological activity of a novel series of human sirtuin-2-selective inhibitors” (J Med Chem, 2012)
